Source: publication PMC10973196 (Saudi Pharmaceutical Journal : SPJ, 2024)
Converted amounts (≈) assume the structure as drawn.

Assays:
lung cancer cell (A549) = experiment: Cell viability; assay type: cell-based; details: Homo sapiens, A549, 48 h, read-out: IC50, cytotoxic activity
Summary of the method: (§1)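 Cells were seeded in 96-well plates, grown for 24 h, then exposed to test compounds at various concentrations for 48 h. MTT solution (5 mg/mL) was added for 2–4 h at 37 °C, and formazan absorbance was read at 570 nm. Viability was expressed as treated/untreated absorbance ×100, and IC50 was fitted from viability dose-response curves.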

Cell viability = assay type: cell-based; details: human, normal HUVEC cells
Summary of the method: as §1

[1] = molecular target: SARS-CoV-2 main protease (Mpro) (Severe acute respiratory syndrome coronavirus 2, UniProt P0DTD1); experiment: biochemical

| Compound | IC50 (lung cancer cell (A549)) | IC50 at 48 h (Cell viability) | IC50 [1] |
| --- | --- | --- | --- |
| COc1cccc2c1C(=O)c1c(O)c3c(c(O)c1C2=O)C[C@@](O)(C(=O)CO)C[C@@H]3O[C@H]1C[C@H](N)[C@H](O)[C@H](C)O1 [Doxorubicin, reference compound] | 1.45 ± 0.05 µg/mL (≈ 2.67 µM) | 2.5 ± 0.1 µg/mL (≈ 4.6 µM) |  |
| C[C@@H]1O[C@@H](Oc2cc3c(=O)oc4c(O)c(O)cc5c(=O)oc(c2O)c3c45)[C@H](O)[C@H](O)[C@H]1O [Compound 10, ellagic acid-2-O-α-L-rhamnopyranoside (eschweilenol C)] | > 100 µg/mL | > 100 µg/mL | 22.3 µM |
| O=c1cc(-c2ccc(O)cc2)oc2cc(O)c([C@@H]3O[C@H](CO)[C@@H](O)[C@H](O)[C@H]3O)c(O)c12 [Compound 14, apigenin-6-C-β-D-glucoside (isovitexin)] | > 100 µg/mL | > 100 µg/mL | 21.7 µM |
